Test results taken from ChEMBL document CHEMBL1121659 (J Med Chem, 1981).

Legend:
[1] = Compound was evaluated for the tissue levels after 1 hour of administration of 5 mg/kg through intravenous route, the given data is tissue/plasma ratios gastrointestinal tract; type: ADME, organism-based; parameters: dose 5 mg/kg, route intravenous
Method in brief: (§1)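 Anesthetized male Wistar rats received [14C] compound 5 mg/kg by slow jugular infusion in propylene glycol–0.1 N NaOH (1:1). Tissues were taken at 1 h, four per group, rinsed, blotted and weighed. Fat, muscle and red cells were combusted directly, other organs after EtOH homogenization. Tissue/plasma 14C ratios were computed.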

Mus musculus [2] = assay: Time to first twitch in intravenous pentylenetetrazole test in mice at 500 mg/kg for 24 hr time of test; type: functional
Method in brief: (§2)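 Carworth Farm no. 1 mice (av wt 20 g) given the compound ip; at the designated time afterwards, 0.5% pentylenetetrazol in heparinized saline was infused into the tail vein at 0.34 mL/min. Time to first twitch (minimal excitation) was recorded for individual mice, observed up to 240 s.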

[3] = Compound was evaluated for the average plasma levels at 24 hours, after administration of intraperitoneal route; type: ADME; conditions: ip, read-out: Plasma level
Method in brief: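 Male Wistar rats were given [14C] compound 5 mg/kg ip in propylene glycol (2 mL/kg). Blood was taken by cardiac puncture under ether at 1, 2, 3, 5 and 7 days, six rats per time point. Plasma 14C was counted to give the β-phase elimination half-life and plasma levels.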

Mus musculus [4] = assay: Time to first twitch in intravenous pentylenetetrazole test in mice at 200 mg/kg for 48 hr time of test; type: functional
Method in brief: (§3)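 Carworth Farm No. 1 mice (average 20 g) were dosed ip. At set times afterwards, 0.5% pentylenetetrazol in heparinized saline was infused into the tail vein at 0.34 mL/min. Time to first twitch was recorded in individual mice, with observation to 240 s.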

[5] = Compound was evaluated for the average plasma levels at 24 hours, after administration of intravenous route; type: ADME; conditions: read-out: Plasma level
Method in brief: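 Male Wistar rats under pentobarbital (25 mg/kg ip) received [14C] compound 5 mg/kg iv in propylene glycol–0.1 N NaOH (1:1). Dosing was by jugular infusion, or by tail vein for later time points.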

Mus musculus [6] = assay: Time to first twitch in intravenous pentylenetetrazole test in mice at 100 mg/kg for 72 hr time of test; type: functional; method in brief: as §3
Mus musculus [7] = assay: Time to first twitch in intravenous pentylenetetrazole test in mice at 100 mg/kg for 48 hr time of test; type: functional; method in brief: as §3
Mus musculus [8] = assay: Compound was evaluated for the neurotoxicity after intraperitoneal administration at 48 hours; type: organism-based; conditions: in vivo, ip
Method in brief: (§4)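 Rotarod ataxia test in Carworth Farm No. 1 mice, run by the ADD program. Dosed ip in aqueous 30% PEG 400. Neurological deficit scored at 24 and 48 h after doses up to 1000 mg/kg.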

Rattus norvegicus = assay: excretion rate in rats after the dose of 5 mg/kg intravenously, at the dose 4 hour Rate of biliary excretion; 0.06-0.15%/h; type: ADME, organism-based, Bile; parameters: dose 5 mg/kg, route intravenous; conditions: in vivo, iv
Mus musculus [9] = assay: Time to first twitch in intravenous pentylenetetrazole test in mice at 300 mg/kg for 72 h time of test; type: functional; method in brief: as §3
Mus musculus [10] = assay: Time to first twitch in intravenous pentylenetetrazole test in mice at 200 mg/kg for 96 hr time of test; type: functional; method in brief: as §3
[11] = Compound was evaluated for the plasma level at 18 hr in the Swiss webster mouse when administered at the […]; type: ADME; conditions: read-out: Plasma level
Method in brief: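 Swiss Webster mice (20–30 g) received [14C] compound 10 mg/kg ip. Four animals were killed at each of 12, 18, 24, 36, 48 and 72 h. Radioactivity was measured in plasma and brain, and the plasma elimination half-life was derived from these levels.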

Mus musculus [12] = assay: Compound was evaluated for the neurotoxicity after intraperitoneal administration at 24 hours; type: organism-based; conditions: in vivo, ip; method in brief: as §4
Mus musculus [13] = assay: Time to first twitch in intravenous pentylenetetrazole test in mice at 200 mg/kg for 72 hr time of test; type: functional; method in brief: as §3
[14] = Compound was evaluated for the tissue levels after 1 hour of administration of 5 mg/kg through intravenous route, the given data is tissue/plasma ratios Muscle; type: ADME, organism-based; parameters: dose 5 mg/kg, route intravenous; method in brief: as §1
[15] = Compound was evaluated for the toxicity in mouse on 7 th day when administered through Oral route; type: organism-based; conditions: in vivo
Method in brief: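 Male Swiss Webster mice (20–40 g) dosed in propylene glycol (10–20 mL/kg), ip at 10, 20, 50, 100 and 200 mg/kg or po at 100 and 200 mg/kg. Ten mice per dose level, observed for toxicity for 1 week. LD50 taken at 7 days.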

[16] = Compound was evaluated for the tissue levels after 1 hour of administration of 5 mg/kg through intravenous route, the given data is tissue/plasma ratios brain; type: ADME, organism-based; parameters: dose 5 mg/kg, route intravenous; method in brief: as §1
[17] = Compound was evaluated for the tissue levels after 1 hour of administration of 5 mg/kg through intravenous route, the given data is tissue/plasma ratios kidneys; type: ADME, organism-based, Kidney; parameters: dose 5 mg/kg, route intravenous; method in brief: as §1
[18] = Compound was evaluated for the tissue levels after 1 hour of administration of 5 mg/kg through intravenous route, the given data is tissue/plasma ratios lungs; type: ADME, organism-based; parameters: dose 5 mg/kg, route intravenous; method in brief: as §1
Mus musculus [19] = assay: Time to first twitch in intravenous pentylenetetrazole test in mice at 200 mg/kg for 30 h time of test; type: functional; method in brief: as §3
Mus musculus [20] = assay: Time to first twitch in intravenous pentylenetetrazole test in mice at 150 mg/kg for 48 hr time of test; type: functional; method in brief: as §3
Mus musculus [21] = assay: Time to first twitch in intravenous pentylenetetrazole test in mice at 750 mg/kg for 48 hr time of test; type: functional; method in brief: as §2
[22] = Compound was evaluated for the in rats after the dose of 5 mg/kg intravenously, at the dose 4 hour biliary excretion; type: ADME, organism-based; parameters: dose 5 mg/kg, route intravenous; conditions: rat, bile, iv, read-out: Excretion
Method in brief: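 Three male rats with jugular cannulae, body temperature held at 37–38 °C, received [14C] compound 5 mg/kg by 3–5 min infusion in propylene glycol–ethanol–0.1 N NaOH (4:1:5, 1 mL/kg). Bile was collected in two 30-min periods, then hourly up to 4 h, and counted. Bile volume was also determined.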

Compound O=C1NC(=O)C(c2ccc(C(F)(F)F)cc2)(c2ccc(C(F)(F)F)cc2)N1 has a Kp at 1 h [1] of 0.48, a Time (Mus musculus [2]) of 27.3 s and a concentration at 24 h [3] of 11000 ng/mL. It also gave a Time (Mus musculus [4]) of 24.5 s, a concentration at 24 h [5] of 9400 ng/mL and a Time (Mus musculus [6]) of 27.1 s. It also gave a Time (Mus musculus [7]) of 24.3 s, a Toxic dose (Mus musculus [8]) of 1000 mg/kg and an Excretion rate (Rattus norvegicus) of 0.15. For the same compound, the Time (Mus musculus [9]) was 24.9 s, the Time (Mus musculus [10]) was 34.5 s and the concentration at 18 h [11] was 27000 ng/mL. For the same compound, the Toxic dose (Mus musculus [12]) was 750 mg/kg, the Time (Mus musculus [13]) was 23.6 s and the Kp at 1 h [14] was 0.41. For the same compound, the LD50 at 7 days [15] was 100 mg/kg, the Kp at 1 h [16] was 0.14 and the Kp at 1 h [17] was 0.61. It also gave a Kp at 1 h [18] of 0.62, a Time (Mus musculus [19]) of 29.6 s and a Time (Mus musculus [20]) of 26.7 s. It also gave a Time (Mus musculus [21]) of 71 s and a dose excreted at 4 h [22] of 0.5%.
